Series [1] in a line: Apparent permeability in dog MDCK2 cells at pH 7.4. The class given is ADME, cell-based, Canis lupus familiaris, MDCK-II. Conditions: MDCK. Summed up:
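Passive permeability across MDCK-II cells; mean apparent permeability reported.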

Series [2] can be described thus: Lipophilicity, log D of compound at pH 7.4. Conditions: buffer. The class given is physicochemical.
Series [3] in a line: Cmax in Sprague-Dawley rat at 3 mg/kg, po. More on the design: dose 3 mg/kg, route oral. The class given is ADME, organism-based. Conditions: in vivo. The gist of the method:
(§1)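 Sprague-Dawley rats dosed orally at 3 mg/kg, with intravenous reference at 1 mg/kg.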

Series [4] can be described thus: Intrinsic clearance in human hepatocytes per million cells. The class given is ADME, cell-based, Hepatocyte. Conditions: read-out: CLH.
A short description of series [5]: Clearance in Sprague-Dawley rat plasma at 1 mg/kg, iv. Format: ADME, organism-based.
Series [6] can be described thus: Volume of distribution in Sprague-Dawley rat at 1 mg/kg, iv. The class given is ADME, organism-based. Conditions: in vivo.
Series [7] in a line: Half life in Sprague-Dawley rat at 1 mg/kg, iv. Format: ADME, organism-based. Conditions: in vivo.
Series [8] in a line: Intrinsic clearance in human liver microsome. The class given is ADME. Conditions: liver microsomes, read-out: CLH. In general terms: Liver microsomes are vesicles of endoplasmic reticulum, rich in cytochrome P450 enzymes.
A short description of series [9]: Oral bioavailability in Sprague-Dawley rat at 3 mg/kg. The class given is ADME, organism-based. Conditions: in vivo. Summed up: as §1
Series [10] is described as follows: AUC infinity in Sprague-Dawley rat at 3 mg/kg, po. The class given is ADME, organism-based. More on the design: dose 3 mg/kg, route oral, time infinity. Conditions: in vivo. The gist of the method: as §1
Series [11] can be described thus: Aqueous solubility of compound in pH 6.5 buffer. The class given is physicochemical. Summed up: (§2)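 Solubility measured on crystalline material at pH 6.5 and pH 2.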
Series [12] can be described thus: Aqueous solubility of compound in pH 2 buffer. Format: physicochemical. Summed up: as §2

In brackets after ≈: the same amount, converted by molar mass.

The Papp is the rate of passage across a membrane or cell layer, normalised by area and donor concentration. The logD is lipophilicity at a set pH, counting ionised and neutral species. Lower therefore signals a more hydrophilic compound. As to `C[C@@H]1[C@@H]2CN(c3nc(Nc4cnn(C)c4)ncc3F)C[C@]12NC(=O)[C@@H]1C[C@H]1C#N`, in [1], the Papp came out at 12.9 ×10⁻⁶ cm/s. For the same molecule, in series [2], the logD turned out to be 2.35.
The molecule `C[C@@H]1[C@@H]2CN(c3nc(Nc4cnn(C)c4)ncc3F)C[C@]12NC(=O)[C@H]1CC1(F)F` returned a logD in series [2] of 2.92.
On the same count and under the same terms, in the case of `O=C(N[C@]12C[C@H]1CN(c1nc(Nc3cnn(CCO)c3)ncc1F)C2)C1CC1` it was 1.75.
The term Cmax denotes the maximum level reached in the sampled fluid or tissue. For orientation: clearance means a measure of how efficiently the substance is removed, as volume per time. As usually defined, the Vd is the apparent volume that relates the amount in the body to the concentration in plasma or blood. A word on the half-life: it is the time needed for the level to fall by half in the phase considered. Higher therefore signals slow loss. For orientation: bioavailability means dose-corrected exposure relative to a reference, in per cent. Low values mean little systemic uptake, high ones much systemic uptake. One may read the AUC(0-inf) as the area under the concentration-time curve extrapolated to infinity. A word on the solubility: it is how much of the substance goes into solution per volume. A lower solubility goes with a poorly soluble substance. The molecule `C[C@@H]1[C@@H]2CN(c3nc(Nc4cnn(C)c4)ncc3F)C[C@]12NC(=O)[C@@H]1CC1(F)F` gave a Cmax in [3] of 614 ng/mL. In addition, the hepatocyte CLint in series [4] stood at 3.45 µL/min/1e6 cells. The clearance in series [5] came out at 13 mL/min/kg. In addition, in series [1], the Papp stood at 17 ×10⁻⁶ cm/s. The molecule further yielded a Vd in series [6] of 1.2 L/kg. In addition, in series [7], the half-life is 1.4 h. In series [8], the microsomal CLint is < 8 µL/min/mg. The molecule further had a bioavailability in [9] of 54%. The same molecule came in with an AUC(0-inf) in series [10] of 2030 ng·h/mL. Besides, in [2], the logD turned out to be 2.65. In addition, the solubility is 140 µg/mL (≈ 344 µM) in series [11] and > 15000 µg/mL in series [12].
Regarding `C[C@@H]1[C@@H]2CN(c3nc(Nc4cnn(CCO)c4)ncc3F)C[C@]12NC(=O)[C@H]1C[C@@H]1C#N`, in series [1], the Papp was determined as 1.2 ×10⁻⁶ cm/s. The molecule further displayed a logD in [2] of 1.75.
As to `CCNC(=O)c1ccc(Nc2nccc(N3CC4CCC(C3)N4C(=O)C3CC3)n2)cc1`, the logD in series [2] worked out at 1.8.
Same read-out and setting: for `N#C[C@H]1C[C@@H]1C(=O)N[C@@]12C[C@@H]1CN(c1nc(Nc3cnn(CCO)c3)ncc1F)C2` the value was 1.43; for `O=C(C1CC1)N1C2CCC1CN(c1nc(Nc3cnn(CCO)c3)ncc1F)C2`, 1.8; for `O=C(N[C@@]12C[C@@H]1CN(c1nc(Nc3cnn(CCO)c3)ncc1F)C2)C1CC1`, 1.74.
For the molecule `N#C[C@@H]1C[C@H]1C(=O)N[C@@]12C[C@@H]1CN(c1nc(Nc3cnn(CCO)c3)ncc1F)C2`, the logD in series [2] turned out to be 1.4.
Still for that read-out and setting: in the case of `C[C@@H]1[C@@H]2CN(c3nc(Nc4cnn(CCO)c4)ncc3F)C[C@]12NC(=O)[C@@H]1C[C@H]1C#N` it was 1.71; in that of `CCNC(=O)c1ccc(Nc2nccc(N3CC4CC(C3)N4C(=O)C3CC3)n2)cc1`, 1.7; in that of `C[C@@H]1[C@@H]2CN(c3nc(Nc4cnn(CCO)c4)ncc3F)C[C@]12NC(=O)C1CC1`, 2.1.
As to `C[C@@H]1[C@@H]2CN(c3nc(Nc4cnn(C)c4)ncc3F)C[C@]12NC(=O)[C@H]1C[C@@H]1C#N`, in [1], the Papp amounted to 13.8 ×10⁻⁶ cm/s. For the same molecule, the logD in series [2] was determined as 2.32.

Values taken from ChEMBL document CHEMBL4619733, “Design and optimization of a series of 4-(3-azabicyclo[3.1.0]hexan-3-yl)pyrimidin-2-amines: Dual inhibitors of TYK2 and JAK1” (Bioorg Med Chem, 2020).
